# Measurements as given in ChEMBL document CHEMBL1240487, “Discovery of a potent, selective, and orally bioavailable pyridinyl-pyrimidine phthalazine aurora kinase inhibitor” (J Med Chem, 2010).
# Calls of active or inactive are those of the source. No cut-off for these calls is given here.
# Assays:
# [1] = biological target: T1, Aurora kinase B (Homo sapiens, UniProt Q96GD4); test: Inhibition of Aurora B by HTRF assay
# In short: (§1)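 Enzyme inhibition was run with ATP at its Km for each kinase. Values are averages of at least two determinations.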
# [2] = biological target: Tyrosine-protein kinase ABL1 (Homo sapiens, UniProt P00519); test: Inhibition of Abl by HTRF assay; in short: as §1
# [3] = biological target: Vascular endothelial growth factor receptor 2 (Homo sapiens, UniProt P35968); test: Inhibition of KDR by HTRF assay; in short: as §1
# [4] = biological target: T2, Ephrin type-B receptor 4 (Homo sapiens, UniProt P54760); test: Inhibition of EphB4 by HTRF assay; in short: as §1
# T2 sequence (P54760 whole entry): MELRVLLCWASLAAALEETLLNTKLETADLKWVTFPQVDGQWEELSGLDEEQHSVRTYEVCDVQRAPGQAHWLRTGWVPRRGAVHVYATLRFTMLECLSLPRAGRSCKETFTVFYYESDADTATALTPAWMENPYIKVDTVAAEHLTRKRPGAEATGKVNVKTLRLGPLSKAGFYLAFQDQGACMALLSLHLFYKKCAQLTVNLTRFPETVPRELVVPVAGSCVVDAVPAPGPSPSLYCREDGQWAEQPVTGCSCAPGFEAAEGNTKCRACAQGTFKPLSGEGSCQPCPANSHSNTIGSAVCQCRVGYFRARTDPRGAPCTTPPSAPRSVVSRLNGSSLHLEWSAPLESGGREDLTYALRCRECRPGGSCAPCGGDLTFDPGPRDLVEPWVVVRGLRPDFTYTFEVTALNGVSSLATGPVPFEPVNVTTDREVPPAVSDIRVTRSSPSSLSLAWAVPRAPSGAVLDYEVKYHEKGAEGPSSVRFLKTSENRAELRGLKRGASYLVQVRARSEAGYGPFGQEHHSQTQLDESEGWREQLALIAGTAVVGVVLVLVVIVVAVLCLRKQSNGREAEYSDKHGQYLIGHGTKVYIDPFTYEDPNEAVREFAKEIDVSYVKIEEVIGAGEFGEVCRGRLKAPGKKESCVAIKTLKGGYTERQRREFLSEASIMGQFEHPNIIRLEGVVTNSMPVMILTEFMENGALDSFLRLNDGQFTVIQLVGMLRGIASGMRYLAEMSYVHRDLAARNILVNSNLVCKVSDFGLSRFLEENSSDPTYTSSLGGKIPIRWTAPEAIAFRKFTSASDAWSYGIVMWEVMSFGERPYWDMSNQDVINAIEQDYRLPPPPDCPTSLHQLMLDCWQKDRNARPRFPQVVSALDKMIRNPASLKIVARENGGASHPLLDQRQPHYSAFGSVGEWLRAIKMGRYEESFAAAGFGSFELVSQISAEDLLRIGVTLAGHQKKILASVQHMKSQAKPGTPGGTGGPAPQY
# [5] = biological target: T3, Tyrosine-protein kinase ZAP-70 (Homo sapiens, UniProt P43403); test: Inhibition of Zap70 by HTRF assay; in short: as §1
# T3 sequence (P43403 whole entry): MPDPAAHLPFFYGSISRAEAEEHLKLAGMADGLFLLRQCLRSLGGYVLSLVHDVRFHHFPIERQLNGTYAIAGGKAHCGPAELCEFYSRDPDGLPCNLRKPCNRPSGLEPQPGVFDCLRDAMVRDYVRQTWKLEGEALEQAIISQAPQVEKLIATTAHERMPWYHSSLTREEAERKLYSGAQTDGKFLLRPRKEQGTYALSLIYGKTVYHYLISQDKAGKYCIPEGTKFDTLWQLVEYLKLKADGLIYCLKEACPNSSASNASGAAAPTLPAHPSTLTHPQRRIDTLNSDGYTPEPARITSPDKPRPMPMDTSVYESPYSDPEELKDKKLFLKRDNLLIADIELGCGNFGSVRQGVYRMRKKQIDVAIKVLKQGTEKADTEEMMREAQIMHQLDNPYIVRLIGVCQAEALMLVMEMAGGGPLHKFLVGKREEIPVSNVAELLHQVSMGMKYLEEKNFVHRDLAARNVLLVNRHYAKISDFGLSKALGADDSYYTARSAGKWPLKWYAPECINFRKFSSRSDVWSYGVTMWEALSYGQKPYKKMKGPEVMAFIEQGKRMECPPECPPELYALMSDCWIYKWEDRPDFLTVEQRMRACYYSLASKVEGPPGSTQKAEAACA
# [6] = biological target: Serine/threonine-protein kinase PLK1 (Homo sapiens, UniProt P53350); test: Inhibition of PLK1 by HTRF assay; in short: as §1
# [7] = biological target: Cyclin-dependent kinase 5 (Homo sapiens, UniProt Q00535); test: Inhibition of CDK5 by HTRF assay; in short: as §1
# [8] = biological target: Tyrosine-protein kinase BTK (Homo sapiens, UniProt Q06187); test: Inhibition of BTK by HTRF assay
# [9] = biological target: Hepatocyte growth factor receptor (Homo sapiens, UniProt P08581); test: Inhibition of c-Met by HTRF assay; in short: as §1
# [10] = biological target: Tyrosine-protein kinase ABL1 (Homo sapiens, UniProt P00519, T315I); test: Inhibition of Abl T315I mutant by HTRF assay; in short: as §1
# [11] = biological target: Cyclin-dependent kinase 2 (Homo sapiens, UniProt P24941); test: Inhibition of CDK2 by HTRF assay; in short: as §1
# [12] = Clearance in Sprague-Dawley rat at 0.5 mg/kg, iv and 2 mg/kg, po; assay type: ADME, organism-based; conditions: in vivo
# [13] = Volume of distribution at steady state in Sprague-Dawley rat at 0.5 mg/kg, iv and 2 mg/kg, po; assay type: ADME, organism-based; conditions: in vivo, read-out: Vdss
# [14] = Aqueous equilibrium solubility of the compound in 0.01N HCL; assay type: physicochemical
# [15] = biological target: T1, Aurora kinase B; test: Inhibition of aurora B in human HeLa cells assessed as increase of >= 4N DNA level at 0.313 uM after 24 hrs using Hoechst staining by flow cytometry; assay type: cell-based
# In short: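 In the 24 h DNA ploidy assay, HeLa cells were exposed to compound for 24 h. The read-out was accumulation of cells with ≥4N DNA content relative to control. For the single-concentration test, cells were treated at 0.313 μM, and p-histone H3 Ser10 and DNA content (2N/4N/8N) were read by flow cytometry. The ploidy read-out gave an EC50.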
# [16] = Drug level in human COLO205 cells xenografted in CD1 mouse plasma at 50 mg/kg, po after 24 hrs; assay type: ADME, organism-based, COLO 205; set-up: dose 50 mg/kg, route oral
# In short: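 COLO 205 xenograft-bearing mice received a single 50 mg/kg oral dose (N = 12 per group). Plasma was sampled at 3, 6 and 24 h (N = 4 per time point) and analyzed for drug concentration. Results are reported as mean ± SD.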
# [17] = tested on: Plasma; test: Fraction unbound in mouse plasma at 10 uM after 6 hrs by ultrafiltration; assay type: ADME, cell-free
# [18] = tested on: Plasma; test: Fraction unbound in mouse plasma at 10 uM after 24 hrs by ultrafiltration; assay type: ADME, cell-free
# [19] = biological target: Aurora kinase A (Homo sapiens) (UniProt O14965); test: Inhibition of aurora A autophosphorylation in human HeLa cells at 0.313 uM after 3 hrs by Western blotting
# [20] = biological target: T1, Aurora kinase B; test: Inhibition of aurora B autophosphorylation in human HeLa cells at 0.313 uM after 3 hrs by Western blotting
# Chain of Serine/threonine-protein kinase PLK1 (P53350 whole entry): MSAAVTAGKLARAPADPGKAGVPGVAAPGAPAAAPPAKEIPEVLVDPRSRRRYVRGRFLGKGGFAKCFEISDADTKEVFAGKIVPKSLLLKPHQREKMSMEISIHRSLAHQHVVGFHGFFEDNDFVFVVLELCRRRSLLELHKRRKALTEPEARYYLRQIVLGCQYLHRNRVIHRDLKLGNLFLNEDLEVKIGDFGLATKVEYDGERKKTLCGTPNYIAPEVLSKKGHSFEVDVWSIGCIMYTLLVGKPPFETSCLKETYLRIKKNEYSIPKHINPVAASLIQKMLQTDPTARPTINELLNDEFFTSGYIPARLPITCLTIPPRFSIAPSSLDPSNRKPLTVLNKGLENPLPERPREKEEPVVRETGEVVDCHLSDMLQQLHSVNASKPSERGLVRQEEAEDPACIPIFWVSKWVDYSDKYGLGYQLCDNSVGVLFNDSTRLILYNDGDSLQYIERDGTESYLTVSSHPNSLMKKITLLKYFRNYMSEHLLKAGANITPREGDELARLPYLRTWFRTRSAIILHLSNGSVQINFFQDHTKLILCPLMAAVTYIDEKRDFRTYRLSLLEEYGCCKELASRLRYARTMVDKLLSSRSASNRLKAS
# T1 sequence (Q96GD4 whole entry): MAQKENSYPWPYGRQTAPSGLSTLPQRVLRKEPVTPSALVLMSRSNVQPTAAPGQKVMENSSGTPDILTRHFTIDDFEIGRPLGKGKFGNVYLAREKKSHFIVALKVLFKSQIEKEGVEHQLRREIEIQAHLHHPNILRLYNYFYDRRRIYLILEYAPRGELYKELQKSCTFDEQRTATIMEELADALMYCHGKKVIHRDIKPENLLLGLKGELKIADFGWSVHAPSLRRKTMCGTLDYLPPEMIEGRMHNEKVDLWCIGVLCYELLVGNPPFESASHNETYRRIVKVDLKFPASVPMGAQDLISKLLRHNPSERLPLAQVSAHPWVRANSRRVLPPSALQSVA
# Chain of Cyclin-dependent kinase 5 (Q00535 whole entry): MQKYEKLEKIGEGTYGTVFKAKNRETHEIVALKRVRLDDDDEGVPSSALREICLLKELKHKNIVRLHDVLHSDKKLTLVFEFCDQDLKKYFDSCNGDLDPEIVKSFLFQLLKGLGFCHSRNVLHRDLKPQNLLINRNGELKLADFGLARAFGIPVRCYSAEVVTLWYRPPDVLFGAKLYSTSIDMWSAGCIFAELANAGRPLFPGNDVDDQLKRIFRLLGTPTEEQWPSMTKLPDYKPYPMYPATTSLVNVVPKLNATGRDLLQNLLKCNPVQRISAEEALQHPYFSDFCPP
# Chain of Tyrosine-protein kinase BTK (Q06187 whole entry): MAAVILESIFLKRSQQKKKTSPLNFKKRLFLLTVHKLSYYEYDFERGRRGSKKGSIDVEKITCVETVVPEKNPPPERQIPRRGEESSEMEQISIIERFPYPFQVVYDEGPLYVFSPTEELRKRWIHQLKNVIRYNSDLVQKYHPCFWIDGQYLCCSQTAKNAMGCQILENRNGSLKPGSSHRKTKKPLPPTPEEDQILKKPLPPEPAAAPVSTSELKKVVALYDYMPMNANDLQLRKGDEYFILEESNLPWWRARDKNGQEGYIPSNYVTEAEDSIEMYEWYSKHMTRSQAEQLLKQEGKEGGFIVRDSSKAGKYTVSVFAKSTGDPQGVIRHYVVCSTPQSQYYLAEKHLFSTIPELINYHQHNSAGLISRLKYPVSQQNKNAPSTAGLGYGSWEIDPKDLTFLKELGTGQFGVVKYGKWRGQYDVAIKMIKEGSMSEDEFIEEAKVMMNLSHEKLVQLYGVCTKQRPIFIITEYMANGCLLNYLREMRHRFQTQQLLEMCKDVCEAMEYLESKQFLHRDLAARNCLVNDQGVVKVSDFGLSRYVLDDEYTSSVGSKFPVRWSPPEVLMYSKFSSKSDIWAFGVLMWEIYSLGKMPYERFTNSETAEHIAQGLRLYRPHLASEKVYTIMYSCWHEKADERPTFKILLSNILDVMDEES
# Chain of Hepatocyte growth factor receptor (P08581 whole entry): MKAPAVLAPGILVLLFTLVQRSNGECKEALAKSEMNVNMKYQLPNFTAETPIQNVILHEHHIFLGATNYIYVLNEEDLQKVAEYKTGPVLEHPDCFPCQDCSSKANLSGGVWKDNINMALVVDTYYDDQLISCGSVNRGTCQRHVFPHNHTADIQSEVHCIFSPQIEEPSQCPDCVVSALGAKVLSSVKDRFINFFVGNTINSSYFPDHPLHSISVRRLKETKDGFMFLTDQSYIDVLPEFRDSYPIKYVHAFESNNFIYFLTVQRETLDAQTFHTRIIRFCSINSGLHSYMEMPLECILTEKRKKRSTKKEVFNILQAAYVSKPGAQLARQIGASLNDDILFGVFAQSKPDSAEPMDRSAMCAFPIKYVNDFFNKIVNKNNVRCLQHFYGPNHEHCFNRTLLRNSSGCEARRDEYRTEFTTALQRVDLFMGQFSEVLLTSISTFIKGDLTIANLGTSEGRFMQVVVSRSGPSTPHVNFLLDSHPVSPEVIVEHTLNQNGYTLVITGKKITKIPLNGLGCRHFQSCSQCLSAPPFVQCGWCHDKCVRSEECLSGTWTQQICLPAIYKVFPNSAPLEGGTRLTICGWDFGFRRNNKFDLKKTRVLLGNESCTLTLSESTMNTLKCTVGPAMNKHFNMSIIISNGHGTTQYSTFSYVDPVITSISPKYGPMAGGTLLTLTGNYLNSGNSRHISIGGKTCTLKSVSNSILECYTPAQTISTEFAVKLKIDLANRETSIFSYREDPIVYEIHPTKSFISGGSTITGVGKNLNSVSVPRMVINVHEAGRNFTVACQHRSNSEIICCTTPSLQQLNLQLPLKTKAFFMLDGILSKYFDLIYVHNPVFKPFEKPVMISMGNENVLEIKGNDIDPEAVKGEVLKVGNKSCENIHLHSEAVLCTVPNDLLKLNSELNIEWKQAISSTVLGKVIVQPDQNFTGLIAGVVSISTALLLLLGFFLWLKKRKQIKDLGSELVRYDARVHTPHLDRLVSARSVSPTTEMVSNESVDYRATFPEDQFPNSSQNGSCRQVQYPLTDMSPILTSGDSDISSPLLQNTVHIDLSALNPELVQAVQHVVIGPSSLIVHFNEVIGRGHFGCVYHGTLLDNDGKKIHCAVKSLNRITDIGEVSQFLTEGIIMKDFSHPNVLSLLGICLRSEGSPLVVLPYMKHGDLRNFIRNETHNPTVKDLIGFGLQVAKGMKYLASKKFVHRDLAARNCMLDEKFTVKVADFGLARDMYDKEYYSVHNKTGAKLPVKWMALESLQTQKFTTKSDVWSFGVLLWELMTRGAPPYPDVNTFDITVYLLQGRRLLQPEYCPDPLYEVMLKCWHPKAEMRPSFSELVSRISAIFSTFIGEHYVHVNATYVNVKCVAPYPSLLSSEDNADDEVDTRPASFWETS
# Chain of Vascular endothelial growth factor receptor 2 (P35968 whole entry): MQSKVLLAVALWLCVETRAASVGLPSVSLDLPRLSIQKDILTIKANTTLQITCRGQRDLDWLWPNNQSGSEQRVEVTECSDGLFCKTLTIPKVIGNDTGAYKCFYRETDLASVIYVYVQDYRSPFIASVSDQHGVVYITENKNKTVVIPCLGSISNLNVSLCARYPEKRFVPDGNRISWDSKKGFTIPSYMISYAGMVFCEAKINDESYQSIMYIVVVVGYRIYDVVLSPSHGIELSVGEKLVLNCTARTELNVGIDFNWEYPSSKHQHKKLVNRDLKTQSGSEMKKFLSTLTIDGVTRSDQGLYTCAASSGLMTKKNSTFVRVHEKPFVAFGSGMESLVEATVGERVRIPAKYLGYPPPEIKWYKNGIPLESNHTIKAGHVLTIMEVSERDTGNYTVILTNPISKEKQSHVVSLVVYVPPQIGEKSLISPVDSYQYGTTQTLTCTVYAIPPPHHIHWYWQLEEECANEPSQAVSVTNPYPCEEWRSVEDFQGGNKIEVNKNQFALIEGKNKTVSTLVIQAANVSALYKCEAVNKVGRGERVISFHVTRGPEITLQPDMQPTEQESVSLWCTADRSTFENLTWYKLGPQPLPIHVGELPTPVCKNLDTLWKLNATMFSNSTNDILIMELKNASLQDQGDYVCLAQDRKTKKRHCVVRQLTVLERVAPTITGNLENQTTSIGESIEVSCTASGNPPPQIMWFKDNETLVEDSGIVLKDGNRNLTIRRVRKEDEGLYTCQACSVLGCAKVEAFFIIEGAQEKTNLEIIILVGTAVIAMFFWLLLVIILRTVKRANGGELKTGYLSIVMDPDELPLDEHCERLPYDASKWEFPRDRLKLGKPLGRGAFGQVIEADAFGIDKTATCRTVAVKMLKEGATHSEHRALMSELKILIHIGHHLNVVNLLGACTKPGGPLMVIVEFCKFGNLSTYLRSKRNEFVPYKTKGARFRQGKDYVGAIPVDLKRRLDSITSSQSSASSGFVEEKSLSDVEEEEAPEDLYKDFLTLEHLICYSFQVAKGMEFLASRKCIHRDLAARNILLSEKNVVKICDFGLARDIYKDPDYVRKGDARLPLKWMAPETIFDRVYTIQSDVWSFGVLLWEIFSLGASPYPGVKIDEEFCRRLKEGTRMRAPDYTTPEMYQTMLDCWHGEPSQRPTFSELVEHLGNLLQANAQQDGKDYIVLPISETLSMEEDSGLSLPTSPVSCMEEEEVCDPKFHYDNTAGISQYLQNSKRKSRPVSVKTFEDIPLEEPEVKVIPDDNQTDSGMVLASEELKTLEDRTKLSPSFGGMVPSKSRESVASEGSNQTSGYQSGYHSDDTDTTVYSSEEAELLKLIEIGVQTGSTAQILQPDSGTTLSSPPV
# Chain of Aurora kinase A (Homo sapiens) (O14965 whole entry): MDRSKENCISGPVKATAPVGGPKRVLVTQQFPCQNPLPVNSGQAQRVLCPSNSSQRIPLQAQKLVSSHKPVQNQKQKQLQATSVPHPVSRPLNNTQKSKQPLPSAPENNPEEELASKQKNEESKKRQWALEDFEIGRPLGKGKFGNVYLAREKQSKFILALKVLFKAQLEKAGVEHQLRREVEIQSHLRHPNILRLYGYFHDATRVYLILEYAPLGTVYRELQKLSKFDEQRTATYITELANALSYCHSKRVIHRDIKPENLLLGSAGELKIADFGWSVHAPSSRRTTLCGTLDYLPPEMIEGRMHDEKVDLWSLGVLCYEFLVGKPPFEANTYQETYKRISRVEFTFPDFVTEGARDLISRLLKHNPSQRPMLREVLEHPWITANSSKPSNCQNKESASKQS
smiles,measurement,setting,value
CNc1nccc(-c2cccnc2Oc2ccc(NC(=O)c3cccc(C(F)(F)F)c3)cc2C)n1,IC50,[1],66 nM
same,IC50,[2],503 nM
same,IC50,[3],3270 nM
same,IC50,[4],> 8000 nM
same,IC50,[5],> 8000 nM
same,IC50,[6],> 8000 nM
same,IC50,[7],> 8000 nM
CNc1nccc(-c2cccnc2Oc2ccc(NC(=O)c3ccccc3Nc3ccccc3)cc2)n1,IC50,[1],9 nM
same,IC50,[4],> 1000 nM
same,IC50,[5],> 1000 nM
same,IC50,[8],> 1000 nM
same,IC50,[6],> 1000 nM
same,IC50,[7],> 1000 nM
same,IC50,[9],> 1000 nM
same,IC50,[10],> 1000 nM
same,IC50,[11],> 1000 nM
same,clearance,[12],60 mL/min/kg
same,Vd,[13],4.8 L/kg
same,solubility thermodynamic,[14],5 µg/mL
CNc1nccc(-c2cccnc2Oc2ccc(Nc3nnc(-c4ccc(F)cc4)c4ccccc34)cc2)n1,IC50,[1],15 nM
same,IC50,[4],> 25000 nM
same,IC50,[5],> 25000 nM
same,IC50,[8],> 25000 nM
same,IC50,[6],> 25000 nM
same,IC50,[7],> 25000 nM
same,solubility thermodynamic,[14],> 200 µg/mL
same,Activity,[15],Active
same,concentration at 24 h,[16],2460 ng/mL
same,unbound concentration,[17],< 20 ng/mL
same,unbound concentration,[18],< 2.5 ng/mL
same,Activity,[19],Active
same,Activity,[20],Active
